Measured values: article PMC3866046 (Biochemical pharmacology, 2013)
Where two headings read alike, the source gives them in different places. Values belong to the compound of their own block, whether it stands above or below them.

Tests used:
hENT2 [1] = target: T1, hENT2 (Homo sapiens, UniProt Q14542); experiment: Inhibition of [3H]uridine uptake in PK15/hENT2 cells; type: cell-based
T1 sequence (Q14542 1-456): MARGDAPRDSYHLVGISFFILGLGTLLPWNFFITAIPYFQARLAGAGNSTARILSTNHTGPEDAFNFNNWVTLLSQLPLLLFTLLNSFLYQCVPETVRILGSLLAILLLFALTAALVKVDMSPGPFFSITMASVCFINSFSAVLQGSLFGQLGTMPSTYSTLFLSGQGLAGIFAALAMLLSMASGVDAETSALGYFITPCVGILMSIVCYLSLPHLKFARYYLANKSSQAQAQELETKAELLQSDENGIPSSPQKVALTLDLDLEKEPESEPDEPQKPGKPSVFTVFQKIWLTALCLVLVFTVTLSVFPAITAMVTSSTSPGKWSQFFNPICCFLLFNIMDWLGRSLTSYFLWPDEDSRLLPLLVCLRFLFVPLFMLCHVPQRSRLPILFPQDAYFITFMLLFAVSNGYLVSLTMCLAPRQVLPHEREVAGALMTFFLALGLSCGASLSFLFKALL
In short: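 PK15 cells stably expressing hENT2, in sodium-free choline chloride buffer at pH 7.4. Test compound was added for 15 min, either at graded concentrations or at 10 μM for screening; 0.2 μM [3H]uridine was then taken up for 2 min. Stopped with ice-cold PBS washes, lysed in Triton X-100, scintillation counted. Triplicates; screening uptake given as % of compound-free uptake; IC50 by nonlinear fit.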

hENT4 = target: T2, hENT4 (Homo sapiens, UniProt Q7RTT9); experiment: Inhibition of [3H]adenosine uptake in PK15/hENT4 cells at pH 6.0; type: cell-based
T2 sequence (Q7RTT9 1-530): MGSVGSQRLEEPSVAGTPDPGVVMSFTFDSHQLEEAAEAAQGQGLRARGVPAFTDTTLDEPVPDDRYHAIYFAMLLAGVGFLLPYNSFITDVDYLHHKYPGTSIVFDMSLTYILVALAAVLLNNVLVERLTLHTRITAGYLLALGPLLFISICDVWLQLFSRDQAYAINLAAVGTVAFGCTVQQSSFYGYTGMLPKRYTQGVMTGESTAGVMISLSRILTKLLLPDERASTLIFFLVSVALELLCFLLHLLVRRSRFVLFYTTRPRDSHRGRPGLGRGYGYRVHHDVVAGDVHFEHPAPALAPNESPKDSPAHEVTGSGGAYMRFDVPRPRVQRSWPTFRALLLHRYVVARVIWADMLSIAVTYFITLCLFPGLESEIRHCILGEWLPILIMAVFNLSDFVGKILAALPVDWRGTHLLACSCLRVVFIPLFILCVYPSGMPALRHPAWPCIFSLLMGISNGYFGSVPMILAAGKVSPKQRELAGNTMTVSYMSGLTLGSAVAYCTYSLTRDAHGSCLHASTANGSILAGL
In short: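 PK15NTD porcine kidney cells stably expressing FLAG-tagged hENT4 (cDNA cloned from HUVECs, G418-selected). Cells preincubated 15 min with graded test compound concentrations in transport buffer at pH 6.0, then given 0.2 μM [3H]adenosine for 2 min. Stopped by aspiration and three ice-cold PBS washes, lysed in 5% Triton X-100, scintillation counted. Triplicates; IC50 by nonlinear fitting.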

hENT2 [2] = target: T1, hENT2; conditions: read-out: hENT2 IC50; cited from earlier work
PK15-hENT4 cells = experiment: MTT assay for cell viability; type: cell-based, porcine; conditions: 10 μM, 24 hours, compared with camptothecin
In short: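 PK15NTD (nucleoside-transporter-deficient) cells stably expressing recombinant hENT4 were trypsinised and seeded at 5 × 10^3 cells/well in MEM. […] MTT (5 mg/ml stock in PBS) was added for 4 h at 37 °C. Formazan was dissolved in 0.04 N HCl/isopropanol for 3 h at room temperature, and absorbance was read at 570 nm.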

human ENT4 = conditions: read-out: apparent Km of adenosine transport; pH 5.5; cited from earlier work
mouse ENT4 = conditions: read-out: apparent Km of adenosine transport; pH 5.5; cited from earlier work

IC50 (hENT2 [1]): 1350 nM | IC50 (hENT4): 2330 nM
Compound: O=[N+]([O-])c1ccc(CSc2ncnc3c2ncn3[C@@H]2O[C@H](CO)[C@@H](O)[C@H]2O)cc1 [NBMPR, nitrobenzylmercaptopurine ribonucleoside, reference compound]
IC50 (hENT2 [2]): 2800 nM

activity against hENT2 (in words) (hENT2 [1]): active
Compound: OCCN(CCO)c1nc(N2CCCCCCC2)c2nc(N(CCO)CCO)nc(N3CCCCCCC3)c2n1 [Compound 13, 2,6-bis(diethanolamino)-4,8-diheptamethyleneimino-pyrimido[5,4d]pyrimidine]

selectivity for hENT4 relative to ENT1 (hENT4): about 80 fold | selectivity for hENT4 relative to ENT2 (hENT4): ~20 fold
Compound: CC(C)CN(CC(C)C)c1nc(NCCO)nc2c(N(CC(C)C)CC(C)C)nc(NCCO)nc12 [Compound 30, 2,6-diethanolamino-4,8-di-(diisobutylamino)-pyrimido[5,4-d]pyrimidine]
cytotoxicity / cell viability (in words) (PK15-hENT4 cells): no cytotoxicity | cytotoxicity / cell viability (in words) (PK15-hENT4 cells; listed as compound 30): significantly non-cytotoxic

Compound: Nc1ncnc2c1ncn2[C@@H]1O[C@H](CO)[C@@H](O)[C@H]1O [adenosine]
Km (human ENT4): 780 µM | Km (mouse ENT4): 130 µM
